{"source": "ChEMBL document CHEMBL4376878", "about": "“Potent Thiophene Antagonists of Human Complement C3a Receptor with Anti-Inflammatory Activity” (J Med Chem, 2020)", "key": {"Rattus norvegicus [1]": {"tested_on": "Rattus norvegicus", "assay": "Antiinflammatory activity in Wistar rat model of BR103-induced paw edema assessed as reduction in Tnf gene expression at 10 mg/kg, po administered via gavage pretreated for 2 hrs followed by BR103 challenge and measured after 30 mins by SYBR green dye based RT-PCR analysis", "assay_type": "functional, organism-based", "how_it_was_run": "(§1)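 Rats given 10 mg/kg p.o. in olive oil 2 h before i.pl. BR103 (350 μg/paw). Paws collected 0.5 h after agonist and homogenized in TRIsure for RNA. qPCR run in duplicate, normalized to Hprt, with fold change relative to sham. n = 3–5 male Wistar rats per group.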"}, "Rattus norvegicus [2]": {"tested_on": "Rattus norvegicus", "assay": "Antiinflammatory activity in Wistar rat model of BR103-induced paw edema assessed as reduction in Il1b gene expression at 10 mg/kg, po administered via gavage pretreated for 2 hrs followed by BR103 challenge and measured after 30 mins by SYBR green dye based RT-PCR analysis", "assay_type": "functional, organism-based", "how_it_was_run": "as §1"}, "[3]": {"assay": "Clearance in Wistar rat at 1 mg/kg, iv by LC-MS/MS analysis", "assay_type": "ADME, organism-based", "settings": "in vivo", "how_it_was_run": "(§2)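 Male Wistar rats with jugular vein catheter, fasted overnight; dosed p.o. by gavage in olive oil or i.v. via catheter in 50% DMSO. Blood drawn from conscious unrestrained rats 5 min before dosing, then 5, 15, 30 min and 1–8 h after. Volume replaced with heparinized saline. Rats fed after 4 h sample. n = 3 per route.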"}, "[4]": {"target": "T1, C5a anaphylatoxin chemotactic receptor 1 (Homo sapiens) (UniProt P21730)", "T1 sequence (whole entry)": "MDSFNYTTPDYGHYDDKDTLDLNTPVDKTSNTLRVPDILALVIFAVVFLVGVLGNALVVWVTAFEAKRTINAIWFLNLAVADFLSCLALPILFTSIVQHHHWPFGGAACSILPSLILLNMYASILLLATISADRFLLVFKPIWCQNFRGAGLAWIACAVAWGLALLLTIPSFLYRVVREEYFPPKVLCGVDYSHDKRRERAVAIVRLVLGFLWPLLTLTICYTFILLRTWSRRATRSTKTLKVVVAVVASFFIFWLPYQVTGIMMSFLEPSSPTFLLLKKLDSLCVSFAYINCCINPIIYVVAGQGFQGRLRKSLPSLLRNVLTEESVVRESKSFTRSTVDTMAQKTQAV", "assay": "Antagonist activity at C5a receptor in human MDM cells assessed as inhibition of C5a-induced intracellular calcium release preincubated for 30 mins followed by C5a addition and measured at 1 sec interval for => 200 secs by Fluo-3 AM dye-based FLIPR assay", "assay_type": "functional, cell-based", "how_it_was_run": "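HMDMs from CD14+ monocytes after 7 days in M-CSF; 5 × 10⁴ cells/well seeded overnight. Cells loaded 1 h at 37 °C with 4 μM Fluo-3 AM, then washed into HBSS with 2.5 mM probenecid and 20 mM HEPES, pH 7.4. Antagonist preincubated 30 min at 37 °C before C5a. Fluorescence (ex 495/em 520 nm) read every 1 s for ≥200 s.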"}, "[5]": {"assay": "Tmax in Wistar rat at 10 mg/kg, po by LC-MS/MS analysis", "assay_type": "ADME, organism-based", "settings": "in vivo", "how_it_was_run": "as §2"}, "[6]": {"assay": "Cmax in Wistar rat at 10 mg/kg, po by LC-MS/MS analysis", "assay_type": "ADME, organism-based", "design": "dose 10 mg/kg, route oral", "settings": "in vivo", "how_it_was_run": "as §2"}, "[7]": {"assay": "Volume of distribution in Wistar rat at 1 mg/kg, iv by LC-MS/MS analysis", "assay_type": "ADME, organism-based", "settings": "in vivo", "how_it_was_run": "as §2"}, "[8]": {"assay": "Stability of the compound in rat plasma at 1 mM measured after 4 hrs by LC-MS analysis", "assay_type": "ADME, cell-free", "how_it_was_run": "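Compound added to rat plasma from 1 mM DMSO stock (stock concentration) and incubated at 37 °C. Samples taken at 0, 5, 15, 30, 60, 120 and 240 min, quenched in MeCN/H₂O 9:1, centrifuged and analyzed by LC-MS. Plasma activity checked with SLIGRL-NH₂.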"}, "[9]": {"target": "T2, C3a anaphylatoxin chemotactic receptor (Homo sapiens) (UniProt Q16581)", "T2 sequence (whole entry)": "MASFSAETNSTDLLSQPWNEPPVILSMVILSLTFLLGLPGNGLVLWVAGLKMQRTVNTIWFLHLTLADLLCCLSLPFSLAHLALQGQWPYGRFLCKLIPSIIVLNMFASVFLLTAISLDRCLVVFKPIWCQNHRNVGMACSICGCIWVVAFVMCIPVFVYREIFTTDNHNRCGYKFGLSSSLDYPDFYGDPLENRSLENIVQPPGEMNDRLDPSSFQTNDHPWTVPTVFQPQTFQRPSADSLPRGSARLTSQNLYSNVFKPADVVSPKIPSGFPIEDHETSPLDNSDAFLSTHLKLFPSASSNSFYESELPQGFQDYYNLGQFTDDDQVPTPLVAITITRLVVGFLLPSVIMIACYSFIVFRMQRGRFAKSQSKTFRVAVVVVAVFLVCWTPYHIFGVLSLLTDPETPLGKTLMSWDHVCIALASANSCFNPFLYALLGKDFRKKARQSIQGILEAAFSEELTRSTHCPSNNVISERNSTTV", "assay": "(§3) Antagonist activity at C3a receptor in human MDM cells assessed as inhibition of C3a-induced intracellular calcium release preincubated for 30 mins followed by C3a addition and measured at 1 sec interval for => 200 secs by Fluo-3 AM dye-based FLIPR assay", "assay_type": "functional, cell-based", "how_it_was_run": "(§4)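 Macrophages were derived from CD14⁺ monocytes (M-CSF, 7 days) and dye-loaded with 4 μM Fluo-3 AM for 1 h at 37 °C in HBSS/probenecid/HEPES, pH 7.4. Antagonist was preincubated for 30 min at 37 °C before addition of synthetic full-length human C3a (100 nM). FLIPR fluorescence was read at ex 495/em 520 nm. Percent response was plotted against log concentration; n ≥ 3.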"}, "[10]": {"target": "T3, C3a anaphylatoxin chemotactic receptor (Homo sapiens, UniProt Q16581)", "T3 sequence (Q16581 whole entry)": "T2 sequence (whole entry)", "assay": "as §3", "assay_type": "functional, cell-based", "settings": "read-out: IC50", "how_it_was_run": "as §4"}, "[11]": {"target": "T2, C3a anaphylatoxin chemotactic receptor (Homo sapiens)", "assay": "(§5) Antagonist at C3a receptor in human LAD2 cells assessed as inhibition of C3a-induced beta-hexosaminidase release preincubated for 30 mins followed by C3a addition", "assay_type": "cell-based", "how_it_was_run": "(§6)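 LAD2 mast cells grown with SCF, 1 × 10⁴ cells/well seeded overnight and presensitized overnight with IgE (100 ng/mL). Compounds preincubated 30 min at 37 °C in 0.1 M HEPES pH 7.4, then C3a added and β-hexosaminidase release measured. IC50 is concentration inhibiting 50% of release induced by 100 nM C3a; n ≥ 3.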"}, "[12]": {"target": "T3, C3a anaphylatoxin chemotactic receptor", "assay": "as §5", "assay_type": "cell-based", "how_it_was_run": "as §6"}, "Rattus norvegicus [13]": {"tested_on": "Rattus norvegicus", "assay": "Antiinflammatory activity in Wistar rat model of BR103-induced paw edema assessed as reduction in Ccl2 gene expression at 10 mg/kg, po administered via gavage pretreated for 2 hrs followed by BR103 challenge and measured after 30 mins by SYBR green dye based RT-PCR analysis", "assay_type": "functional, organism-based", "how_it_was_run": "as §1"}, "[14]": {"target": "T2, C3a anaphylatoxin chemotactic receptor (Homo sapiens)", "assay": "Potency index, ratio of SB290157 IC50 to test compound IC50 for antagonist activity at C3a receptor in human LAD2 cells assessed as inhibition of C3a-induced beta-hexosaminidase release", "assay_type": "cell-based"}, "[15]": {"assay": "Stability of the compound in rat liver microsomes at 1 uM preincubated for 5 mins followed by NADPH addition and measured after 1 hr by LC-MS/MS analysis", "assay_type": "ADME, Microsome", "how_it_was_run": "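Compound at 1 μM in 100 mM phosphate buffer, pH 7.4 (0.1% DMSO), was incubated with rat liver microsomes […] at 37 °C before further NADPH was added. Aliquots taken at 0, 5, 15, 30 and 60 min were quenched in MeCN/H₂O (9:1), centrifuged and analysed by LC-MS/MS. Microsomal activity was confirmed in parallel with SLIGRL-NH₂; n = 3.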"}}, "note": "Activity calls are given as the source filed them. The rule behind the calls is not given here.", "data": [{"smiles": "Cc1cc(C(c2ccc(Cl)cc2)c2ccc(Cl)cc2)sc1C(=O)N[C@@H](CCCNC(=N)N)C(=O)O", "values": [{"measurement": "Activity", "setting": "Rattus norvegicus [1]", "value": "Active"}, {"measurement": "Activity", "setting": "Rattus norvegicus [2]", "value": "Active"}, {"measurement": "clearance", "setting": "[3]", "value": 4.4, "unit": "mL/min/kg"}, {"measurement": "inhibition", "setting": "[4]", "value": "inactive"}, {"measurement": "Tmax", "setting": "[5]", "value": 5, "unit": "h"}, {"measurement": "Cmax", "setting": "[6]", "value": 88, "unit": "ng/mL"}, {"measurement": "Vd", "setting": "[7]", "value": 0.1, "unit": "L"}, {"measurement": "Stability", "setting": "[8]", "value": "Stable"}, {"measurement": "inhibition", "setting": "[9]", "value": "Dose-dependent effect"}, {"measurement": "IC50", "setting": "[10]", "value": 10, "unit": "nM"}, {"measurement": "inhibition", "setting": "[11]", "value": "Dose-dependent effect"}, {"measurement": "IC50", "setting": "[12]", "value": 8, "unit": "nM"}, {"measurement": "Activity", "setting": "Rattus norvegicus [13]", "value": "Active"}, {"measurement": "Ratio IC50", "setting": "[14]", "value": 100}, {"measurement": "Stability", "setting": "[15]", "value": "Stable"}]}]}
